Laboratory results published in ChEMBL document CHEMBL1123901, “Inhibition of delayed hypersensitivity reactions by cinnamyl 1-thioglycosides” (J Med Chem, 1987).
pIC50: −log10 of the molar value.

Key:
Assay type in all cases: functional
Mus musculus [1] = assay: Compound was administered orally to mice before increase in foot-pad thickness at a dose of 3 mg/kg; conditions: route oral
Method in brief: (§1)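 DTH in A/J female mice (20-23 g): cyclophosphamide 200 mg/kg sc, then iv sensitization with 10^8 washed SRBC 3 days later. On day 6 after sensitization, one hind footpad challenged with 10^8 SRBC in 20 μL, the other given saline. Dosing ip or po to overnight-fasted mice 20 min before challenge. Swelling read at 24 and 48 h as antigen minus saline footpad (mm × 10), by constant-pressure caliper.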

Cavia porcellus [2] = organism: Cavia porcellus; assay: [3H]thymidine uptake was determined by liquid scintillation spectroscopy in Macrophages
Method in brief: (§2)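 Guinea pig PELs and irradiated (2100 rads) exudate macrophages were each preincubated with compound (1 mM or 500 μM, depending on agent) for 18 h at 37 °C, then washed. Macrophages were pulsed with OVA 100 μg/mL for 1 h at 37 °C and washed. Cells were viability-adjusted by trypan blue and mixed, with or without OVA 10 μg/mL. Culture ran 72 h at 37 °C with [3H]thymidine read by scintillation, as mean Δcpm × 10^-3.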

Cavia porcellus [3] = organism: Cavia porcellus; assay: Effect on guinea pig T cell proliferation was tested by measuring the incorporation of [3H]thymidine uptake at the concentration of 250 uM
Method in brief: (§3)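 Strain 2 female guinea pigs were immunized with 100 μg OVA in CFA split over the footpads. At day 14 they received mineral oil ip, and the exudate was collected 4 days later. T cells were enriched on nylon wool. 2×10^5 cells per well were cultured with 10% irradiated (2100 rads) exudate cells, OVA (10 μg/mL) and compound, for 72 h at 37 °C in 5% CO2. [3H]thymidine (1 μCi) was added 18-24 h before harvest. Triplicate wells; mean Δcpm ± SD.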

Mus musculus [4] = assay: Percent reduction in mice after intraperitoneal administration of 30 mg/kg; method in brief: as §1
Mus musculus [5] = assay: Compound was administered intraperitoneally to mice before increase in foot-pad thickness at a dose of 10 mg/kg; conditions: route intraperitoneal; method in brief: as §1
Mus musculus [6] = assay: Compound was administered intraperitoneally to mice before increase in foot-pad thickness at a dose of 3 mg/kg; conditions: route intraperitoneal; method in brief: as §1
Mus musculus [7] = assay: Compound was administered intraperitoneally to mice before increase in foot-pad thickness at a dose of 30 mg/kg; conditions: route intraperitoneal; method in brief: as §1
Cavia porcellus [8] = organism: Cavia porcellus; assay: Effect on guinea pig T cell proliferation was tested by measuring the incorporation of [3H]thymidine uptake at the concentration of 750 uM; method in brief: as §3
Cavia porcellus [9] = organism: Cavia porcellus; assay: Effect on guinea pig T cell proliferation was tested by measuring the incorporation of [3H]-thymidine uptake at the concentration of 100 uM; method in brief: as §3
Cavia porcellus [10] = organism: Cavia porcellus; assay: [3H]thymidine uptake was determined by liquid scintillation spectroscopy in ovalbumin (OVA) pulsed compound 4 treated Macrophages
Method in brief: (§4)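 Pretreatment protocol. Strain 2 female guinea pigs immunized with OVA in CFA (100 μg OVA; 0.1 mL/foot); mineral oil given ip at day 14, peritoneal exudate collected 4 days later. Nylon-wool-enriched T cells (PELs) and irradiated (2100 rads) exudate macrophages each incubated with sugar derivative 18 h at 37 °C, then washed. Macrophages pulsed with OVA 100 μg/mL for 1 h at 37 °C and washed. Viability adjusted by trypan blue; populations mixed and cultured 72 h at 37 °C. [3H]thymidine (1 μCi) added 18-24 h before harvest; read by liquid scintillation as mean Δcpm ×10^-3.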

Mus musculus [11] = assay: Percent reduction in mice after oral administration 10 mg/kg; method in brief: as §1
Cavia porcellus [12] = organism: Cavia porcellus; assay: [3H]thymidine uptake was determined by liquid scintillation spectroscopy in 4 pretreated OVA pulsed Macrophages plus OVA (10 ug/mL) pretreated with 500 uM of 4 at 37 degree C for 18 h; conditions: in the assay text read “1 mM” for “500 uM”; method in brief: as §2
Mus musculus [13] = assay: Percent reduction in mice after oral administration 3 mg/kg; method in brief: as §1
Cavia porcellus [14] = organism: Cavia porcellus; assay: Effect on guinea pig T cell proliferation was tested by measuring the incorporation of [3H]thymidine uptake at the concentration of 10 uM; method in brief: as §3
Cavia porcellus [15] = organism: Cavia porcellus; assay: [3H]thymidine uptake was determined by liquid scintillation spectroscopy in compound 4 treated Macrophages pretreated with 500 uM of 4 at 37 degree C for 18 h; conditions: in the assay text read “1 mM” for “500 uM”; method in brief: as §2
Cavia porcellus [16] = organism: Cavia porcellus; assay: [3H]thymidine uptake was determined by liquid scintillation spectroscopy in ovalbumin pulsed Macrophages; method in brief: as §4
Cavia porcellus [17] = organism: Cavia porcellus; assay: [3H]-Thymidine uptake was determined by liquid scintillation spectroscopy in OVA pulsed compound 4 pretreated Macrophages pretreated with 500 uM of 4 at 37 degree C for 18 h; conditions: in the assay text read “1 mM” for “500 uM”; method in brief: as §2
Mus musculus [18] = assay: Percent reduction in mice after intraperitoneal administration 3 mg/kg; method in brief: as §1
Cavia porcellus [19] = organism: Cavia porcellus; assay: Effect on guinea pig T cell proliferation was tested by measuring the incorporation of [3H]thymidine uptake at the concentration of 500 uM; method in brief: as §3
Cavia porcellus [20] = organism: Cavia porcellus; assay: [3H]thymidine uptake was determined by liquid scintillation spectroscopy in compound 4 pretreated OVA pulsed Macrophages plus OVA (10 ug/mL); method in brief: as §2
Cavia porcellus [21] = organism: Cavia porcellus; assay: [3H]thymidine uptake was determined by liquid scintillation spectroscopy in compound 2 treated Macrophages; method in brief: as §2
Mus musculus [22] = assay: Percent reduction in mice after intraperitoneal administration 10 mg/kg; method in brief: as §1
Mus musculus [23] = assay: Percent reduction in mice after oral administration of 30 mg/kg; method in brief: as §1
Cavia porcellus [24] = organism: Cavia porcellus; assay: Effect on guinea pig T cell proliferation was tested by measuring the incorporation of [3H]thymidine uptake at the concentration of 1000 uM; method in brief: as §3
Mus musculus [25] = assay: Compound was administered orally to mice before increase in foot-pad thickness at a dose of 10 mg/kg; conditions: route oral; method in brief: as §1
Cavia porcellus [26] = organism: Cavia porcellus; assay: Effect on guinea pig T cell proliferation was tested by measuring the incorporation of [3H]-thymidine uptake at the concentration of 0 uM; method in brief: as §3
Cavia porcellus [27] = organism: Cavia porcellus; assay: [3H]-Thymidine uptake was determined by liquid scintillation spectroscopy in Macrophages pretreated with 500 uM of 4 at 37 degree C for 18 h; conditions: in the assay text read “1 mM” for “500 uM”; method in brief: as §2
Mus musculus [28] = assay: Compound was administered orally to mice before increase in foot-pad thickness at a dose of 30 mg/kg; conditions: route oral; method in brief: as §1
Cavia porcellus [29] = organism: Cavia porcellus; assay: Inhibitory activity against [3H]thymidine uptake by cinnamyl 1-thioglycosides in guinea pig T cell proliferation; conditions: t-cell; method in brief: as §3
Cavia porcellus [30] = organism: Cavia porcellus; assay: [3H]thymidine uptake was determined by liquid scintillation spectroscopy in 3 treated Macrophages plus OVA (10 ug/mL); method in brief: as §2
Cavia porcellus [31] = organism: Cavia porcellus; assay: [3H]-Thymidine uptake was determined by liquid scintillation spectroscopy in Macrophages pretreated with 500 uM 21 at 37 degree C for 18 h; method in brief: as §2
Cavia porcellus [32] = organism: Cavia porcellus; assay: [3H]-Thymidine uptake was determined by liquid scintillation spectroscopy in ovalbumin (OVA) pulsed compound 2 treated Macrophages; method in brief: as §2
Cavia porcellus [33] = organism: Cavia porcellus; assay: [3H]thymidine uptake was determined by liquid scintillation spectroscopy in compound 21 pretreated OVA pulsed Macrophages plus OVA (10 ug/mL); method in brief: as §2
Cavia porcellus [34] = organism: Cavia porcellus; assay: [3H]thymidine uptake was determined by liquid scintillation spectroscopy in OVA pulsed compound 21 pretreated Macrophages pretreated with 500 uM of 21 at 37 degree C for 18 h; method in brief: as §2
Cavia porcellus [35] = organism: Cavia porcellus; assay: [3H]-Thymidine uptake was determined by liquid scintillation spectroscopy in compound 21 pretreated Macrophages plus OVA (ug/mL) pretreated with 500 uM of 21 at 37 degree C for 18 h; method in brief: as §2
Cavia porcellus [36] = organism: Cavia porcellus; assay: [3H]-Thymidine uptake was determined by liquid scintillation spectroscopy in 21 pretreated OVA pulsed Macrophages plus OVA (10 ug/mL) pretreated with 500 uM of 21 at 37 degree C for 18 h; method in brief: as §2
Cavia porcellus [37] = organism: Cavia porcellus; assay: [3H]-Thymidine uptake was determined by liquid scintillation spectroscopy in compound 21 treated Macrophages pretreated with 500 uM of 21 at 37 degree C for 18 h; method in brief: as §2
Cavia porcellus [38] = organism: Cavia porcellus; assay: [3H]-Thymidine uptake was determined by liquid scintillation spectroscopy in OVA pulsed Macrophages pretreated with 500 uM of 21 at 37 degree C for 18 h; method in brief: as §2

Row | SMILES | Delta cpm x10e-3 (Cavia porcellus [2]) | Activity (Cavia porcellus [3]) | Activity (Cavia porcellus [8]) | Activity (Cavia porcellus [9]) | Activity (Cavia porcellus [14]) | Delta cpm x10e-3 (Cavia porcellus [16]) | Activity (Cavia porcellus [19]) | Delta cpm x10e-3 (Cavia porcellus [21]) | Activity (Cavia porcellus [24]) | Activity (Cavia porcellus [26]) | pIC50 (Cavia porcellus [29]) | further results
1 | CC1OC(SC/C=C/c2ccccc2)C(O)C(O)C1O (stereo in doubt; 4) | 6.67 | 5.8 Δcpm x10e-3 | 0.02 Δcpm x 10^-3 | 62.1 Δcpm x10e-3 | 93.6 Δcpm x10e-3 | 141.55 | 1.51 Δcpm x10e-3 | 4.89 | 0.06 Δcpm x10e-3 | 72.8 Δcpm x10e-3 | 3.80 | Activity (Mus musculus [1]): 0.98 mm x10; Reduction (Mus musculus [4]): 56%; Activity (Mus musculus [5]): 2.78 mm x10; Activity (Mus musculus [6]): 4.6 mm x10; Activity (Mus musculus [7]): 2.34 mm x10; Delta cpm x10e-3 (Cavia porcellus [10]): 104.36; Reduction (Mus musculus [11]): 18%; Delta cpm x10e-3 (Cavia porcellus [12]): 49.95; Reduction (Mus musculus [13]): 16%; Delta cpm x10e-3 (Cavia porcellus [15]): 2.81; Delta cpm x10e-3 (Cavia porcellus [17]): 33.97; Reduction (Mus musculus [18]): 13%; Delta cpm x10e-3 (Cavia porcellus [20]): 139.97; Reduction (Mus musculus [22]): 47%; Reduction (Mus musculus [23]): 34%; Activity (Mus musculus [25]): 0.96 mm x10; Delta cpm x10e-3 (Cavia porcellus [27]): 4.75; Activity (Mus musculus [28]): 0.77 mm x10
2 | CC1OC(SC/C=C/c2ccccc2)C(O)C(O)C1O (stereo in doubt; 5) | – | 109 Δcpm x10e-3 | 31.8 Δcpm x 10^-3 | 130 Δcpm x10e-3 | 144 Δcpm x10e-3 | – | 66.6 Δcpm x10e-3 | – | 17.5 Δcpm x10e-3 | 147 Δcpm x10e-3 | 3.28 | –
3 | CC1OC(SC/C=C/c2ccccc2)C(O)C(O)C1O (stereo in doubt; 6) | – | 59.7 Δcpm x10e-3 | 12.8 Δcpm x 10^-3 | 101 Δcpm x10e-3 | 115 Δcpm x10e-3 | – | 36.4 Δcpm x10e-3 | – | 5.97 Δcpm x10e-3 | 93.5 Δcpm x10e-3 | 3.12 | –
4 | CC1OC(SC/C=C/c2ccccc2)C(O)C(O)C1O (stereo in doubt; 21) | 1.46 | 26.7 Δcpm x10e-3 | 0 Δcpm x 10^-3 | 66.3 Δcpm x10e-3 | 86.5 Δcpm x10e-3 | 45.43 | 0.11 Δcpm x10e-3 | 2.26 | 0 Δcpm x10e-3 | 89.1 Δcpm x10e-3 | 3.99 | Delta cpm x10e-3 (Cavia porcellus [30]): 14.22; Delta cpm x10e-3 (Cavia porcellus [31]): 1.34; Delta cpm x10e-3 (Cavia porcellus [32]): 13.97; Delta cpm x10e-3 (Cavia porcellus [33]): 11.14; Delta cpm x10e-3 (Cavia porcellus [34]): 2.63; Delta cpm x10e-3 (Cavia porcellus [35]): 2.63; Delta cpm x10e-3 (Cavia porcellus [36]): 3.82; Delta cpm x10e-3 (Cavia porcellus [37]): 1.62; Delta cpm x10e-3 (Cavia porcellus [38]): 29.03
